Reference: ChEMBL document CHEMBL5705899 (Biochem J, 2014)
The source made the active and inactive calls. No cut-off for these calls is given here.

Columns and labels:
[1] = target: Mitogen-activated protein kinase 12 (Homo sapiens) (UniProt P53778); assay: Inhibition of recombinant human N-terminal GST-tagged P38gamma (1 to 367 residues) expressed in Escherichia coli assessed as remaining activity at 1 uM using MBP as substrate incubated for 30 mins in presence of [gamma-33P]ATP by filter binding method relative to control
[2] = target: Serine/threonine-protein kinase 3 (Homo sapiens) (UniProt Q13188); assay: (§1) Inhibition of recombinant human N-terminal GST-tagged MST2 (2 to 491 residues) expressed in baculovirus infected Sf21 cells assessed as remaining activity at 1 uM using MBP as substrate incubated for 30 mins in presence of [gamma-33P]ATP by filter binding method relative to control
[3] = system: RAC-alpha serine/threonine-protein kinase (Homo sapiens), P31749 [S473D]; assay: as §1, with “His6-tagged PKBalpha S473D mutant (118” for “N-terminal GST-tagged MST2 (2”, “480” for “491”, “crosstide peptide” for “MBP”
[4] = target: SRSF protein kinase 1 (Homo sapiens) (UniProt Q96SB4); assay: Inhibition of recombinant human N-terminal GST-tagged SRPK1 (2 to 654 residues) expressed in Escherichia coli assessed as remaining activity at 1 uM using RSRSRSRSRSRSRSR as substrate incubated for 30 mins in presence of [gamma-33P]ATP by filter binding method relative to control
[5] = target: Serine/threonine-protein kinase pim-1 (Homo sapiens) (UniProt P11309); assay: Inhibition of recombinant human N-terminal His6-tagged PIM1 (2 to 313 residues) expressed in baculovirus infected Sf21 cells assessed as remaining activity at 1 uM using RSRHSSYPAGT as substrate incubated for 30 mins in presence of [gamma-33P]ATP by filter binding method relative to control
[6] = target: CDK9/cyclin T1 (Homo sapiens) (UniProt O60563+P50750); assay: as §1, with “CDK9 (1” for “MST2 (2”, “372 residues)/Cyclin T1 (1 to 726” for “491”, “YSPTSPSYSPTSPSYSPTSPKKK” for “MBP”
[7] = target: Tyrosine-protein kinase Yes (Homo sapiens) (UniProt P07947); assay: Inhibition of human YES at 1 uM using polyEY as substrate in presence of 33P-ATP by ProQinase assay
[8] = target: Ephrin type-A receptor 7 (Homo sapiens) (UniProt Q15375); assay: Inhibition of human EPHA7 at 1 uM using polyEy as substrate in presence of 33P-ATP by ProQinase assay
[9] = target: TGF-beta receptor type-1 (Homo sapiens) (UniProt P36897); assay: Inhibition of human TGFBR1 at 1 uM using RBER-CHKtide as substrate in presence of 33P-ATP by ProQinase assay
[10] = target: Serine/threonine-protein kinase VRK1 (Homo sapiens) (UniProt Q99986); assay: Inhibition of human VRK1 at 1 uM using RBER-CHKtide as substrate in presence of 33P-ATP by ProQinase assay
[11] = target: SRSF protein kinase 3 (Homo sapiens) (UniProt Q9UPE1); assay: Inhibition of human STK23 at 1 uM using RBER-CHKtide as substrate in presence of 33P-ATP by ProQinase assay
[12] = target: Rho-associated protein kinase 2 (Homo sapiens) (UniProt O75116); assay: Inhibition of human ROCK2 at 1 uM using RB-S6P as substrate in presence of 33P-ATP by ProQinase assay
[13] = target: Serine/threonine-protein kinase Nek11 (Homo sapiens) (UniProt Q8NG66); assay: Inhibition of human NEK11 at 1 uM using MBP as substrate in presence of 33P-ATP by ProQinase assay
[14] = target: 5'-AMP-activated protein kinase catalytic subunit alpha-1 (Homo sapiens) (UniProt Q13131); assay: Inhibition of human AMPKalpha1 (1 to 550 residues) at 1 uM using RBER-CHKtide as substrate in presence of 33P-ATP by ProQinase assay
[15] = target: Serine/threonine-protein kinase N2 (Homo sapiens) (UniProt Q16513); assay: Inhibition of human PRK2 at 1 uM using RBER-CHKtide as substrate in presence of 33P-ATP by ProQinase assay
[16] = target: Serine/threonine-protein kinase WNK1 (Homo sapiens) (UniProt Q9H4A3); assay: Inhibition of human WNK1 at 1 uM using 3xChocktide-PKC as substrate in presence of 33P-ATP by ProQinase assay
[17] = target: Myosin light chain kinase 2, skeletal/cardiac muscle (Homo sapiens) (UniProt Q9H1R3); assay: Inhibition of human MYLK2 at 1 uM using RB-S6P as substrate in presence of 33P-ATP by ProQinase assay
[18] = target: Glycogen synthase kinase-3 beta (Homo sapiens) (UniProt P49841); assay: Inhibition of human GSK3beta at 1 uM using RBER-CHKtide as substrate in presence of 33P-ATP by ProQinase assay
[19] = target: Interleukin-1 receptor-associated kinase 1 (Homo sapiens) (UniProt P51617); assay: Inhibition of human IRAK1 at 1 uM using RB-CTF as substrate in presence of 33P-ATP by ProQinase assay
[20] = target: Serine/threonine-protein kinase pim-2 (Homo sapiens) (UniProt Q9P1W9); assay: Inhibition of human PIM2 at 1 uM using RBER-GSK3 as substrate in presence of 33P-ATP by ProQinase assay
[21] = target: Phosphatidylinositol 4,5-bisphosphate 3-kinase catalytic subunit beta isoform (Homo sapiens, UniProt P42338); assay: Inhibition of PI3Kbeta (unknown origin) using PtdIns(4,5)P2 as substrate preincubated for 20 mins followed by substrate addition and measured after 80 mins by Kinase-Glo assay
[22] = target: Phosphatidylinositol 4,5-bisphosphate 3-kinase catalytic subunit gamma isoform (Homo sapiens, UniProt P48736); assay: Inhibition of human PIK3CG using PIP2/PS as substrate by ADP-Glo assay
[23] = target: Phosphatidylinositol 4-phosphate 5-kinase type-1 gamma (Homo sapiens, UniProt O60331); assay: Inhibition of human PIP5K1C using PI/PS as substrate by ADP-Glo assay
U2OS = assay: Inhibition of PI3K in human U2OS cells expressing FLAG-tagged SGK3 assessed as reduction in AKT phosphorylation at S473 residues at 0.01 to 1 uM 1 hr by immunoblot analysis; type: cell-based; details: dose 0.01-1 µM
Method in brief: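 Flp-In T-REx U2OS cells were grown in McCoy medium with 10% FBS. Expression of C-terminally FLAG-tagged full-length SGK3 was induced with 0.01 mg/ml doxycycline for 24 h. Cells were treated with inhibitor for 1 h and lysed in phosphatase-inhibitor buffer. Lysates were cleared at 16000 g for 10 min at 4°C, protein was measured by Bradford, and phosphorylation was read by immunoblot with ECL detection.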

Question: What does the source list for `CC(C)(O)CNc1ncc(-c2ccnc(Nc3ccnc(Cl)c3)n2)c(CC2CC2)n1`?
Answer: Activity [1]: 133%; Activity [2]: 120%; Activity [3]: 116%; Activity [4]: 111%; Activity [5]: 108%; Activity [6]: 91%; inhibition [7]: inactive; inhibition [8]: inactive; inhibition [9]: inactive; inhibition [10]: inactive; inhibition [11]: inactive; inhibition [12]: inactive; inhibition [13]: inactive; inhibition [14]: inactive; inhibition [15]: inactive; inhibition [16]: inactive; inhibition [17]: inactive; inhibition [18]: inactive; inhibition [19]: inactive; inhibition [20]: inactive; IC50 [21]: 21.4 µM; IC50 [22]: > 10 µM; IC50 [23]: 3.37 µM; inhibition (U2OS): inactive
